# Test results reported in PubChem BioAssay AID1381 (University of Pittsburgh Molecular Library Screening Center, 2008).
# Among all 220,000 compounds or so, about 1,000 (0.45%) were called active.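 How the source made its calls: active means plate z-score of nuclear minus cytoplasmic receptor signal below a set negative limit, without overly bright fluorescence or cell loss (cut at about -3.5 in these data, passing the limit was not always enough); inactive means the rest, inconclusive results apart.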 What follows is part of a selection rich in actives, with near analogues and random picks from the rest.
# Assay: inhibitors of GR-EGFP nuclear translocation, primary screen, dynein cargo transport inhibitor project, imaging, high-content, 3617.4 mouse cells (AID 1381)
# Details: stimulated with dexamethasone, 1 µM
# How it was run: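 Buffer or medium – tet-free medium with charcoal-stripped serum · Signal – automated 10x imaging of fixed Hoechst-stained cells · Also added – dexamethasone agonist, 1.0 µM final, for 30 min · Incubation – induction 48 h, compound 1 h, agonist 30 min · Read-out – GR-EGFP nuclear translocation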
# [1] = measured here: cell count per field, at 20 µM
# [2] = measured here: cytoplasmic GR-EGFP intensity, at 20 µM, stronger effect = higher value
# [3] = measured here: nuclear GR-EGFP intensity, at 20 µM, stronger effect = lower value
# [4] = measured here: cell count per field, at 50 µM
# [5] = measured here: cytoplasmic GR-EGFP intensity, at 50 µM, stronger effect = higher value
# [6] = measured here: nuclear GR-EGFP intensity, at 50 µM, stronger effect = lower value
Compound,"z-score (at 20 µM, stronger effect = lower value)",z-score [1],z-score [2],z-score [3],"z-score (at 50 µM, stronger effect = lower value)",z-score [4],z-score [5],z-score [6]
CC1(C)CCSC(/C=C/c2ccccc2)=N1,-6.85 (active),1.01,1.09,-2.95,–,–,–,–
Cc1c(C#N)c(NC(=O)c2ccccc2)n(Cc2ccccc2)c1C,-0.291 (inactive),0.341,-0.155,-0.456,–,–,–,–
COc1ccc(NC(=O)/C(Cl)=C(/Cl)S(=O)Cc2ccc(C)cc2)cn1 (stereo unspecified),-5.02 (inactive),-1.31,4.96,-1.87,–,–,–,–
COC(=O)C(C(=O)Nc1cccc(Cl)c1C)C1CCCC1 (stereo unspecified),0.289 (inactive),0.616,0.0155,-0.208,–,–,–,–
CC(=O)N/C(=C\c1ccc(F)cc1)C(=O)NC(Cc1ccccc1)C(=O)O (stereo unspecified),-0.458 (inactive),0.748,-0.217,0.179,–,–,–,–
Cc1ccccc1C(=O)Nc1ccc(N2CCCCCC2)cc1,-0.0609 (inactive),-0.96,0.105,0.497,–,–,–,–
Cc1c(Cl)cccc1NC(=O)CC1SC(=NCC2CCCO2)NC1=O (stereo unspecified),-0.0448 (inactive),-0.163,-0.258,0.413,–,–,–,–
COc1ccc(-c2cc(C(F)(F)F)nc(SCC(=O)Nc3ccc4c(c3)OCO4)n2)cc1OC,-0.345 (inactive),0.664,-0.302,-0.551,–,–,–,–
Cc1ccc(O)c(CCc2ccccc2)n1,0.491 (inactive),-0.946,-0.202,0.586,–,–,–,–
O=C(Nc1ccc(N2CCOCC2)cc1)c1ccc2c(c1)OCO2,1.56 (inactive),-0.797,-0.257,0.727,–,–,–,–
Nc1ccccc1SCc1cc([N+](=O)[O-])cc2c1OCOC2,-0.839 (inactive),0.822,3.91,0.0233,–,–,–,–
CCC1=C/C(=C\c2ccc3c(c2)OCO3)C(=O)S1,-3.72 (active),0.295,0.919,-1.39,–,–,–,–
COc1ccc(C2/C=C\CN(S(=O)(=O)c3cccs3)CC(=O)N2Cc2ccc(F)cc2)cc1 (stereo unspecified),1.14 (inactive),-0.515,-0.824,0.466,–,–,–,–
Cc1ccc(/C=N/NC(=S)NC2CCCCC2)o1,-0.738 (inactive),-0.0991,-0.777,-0.608,–,–,–,–
Cc1nn(C)c(Oc2ccccc2)c1[N+](=O)[O-],-0.413 (inactive),0.292,-0.104,0.119,–,–,–,–
CC(C)(C)OC(=O)NCCCCCC(=O)N/N=C/c1coc2ccccc2c1=O,-0.131 (inactive),-0.0505,-0.202,-0.314,–,–,–,–
CC1(C)COC(c2cccn2Cc2ccccc2Cl)=N1,-0.905 (inactive),0.489,-0.115,0.38,–,–,–,–

Compound,"z-score (at 20 µM, stronger effect = lower value)",z-score [1],z-score [2],z-score [3],"z-score (at 50 µM, stronger effect = lower value)",z-score [4],z-score [5],z-score [6]
C[C@H](NC(=O)OC(C)(C)C)c1nnc(SCC(N)=O)o1,0.077 (inactive),-0.312,-0.175,0.307,–,–,–,–
Cc1ccc(C(C)NC(=O)Cn2nc(C)c([N+](=O)[O-])c2C)cc1 (stereo unspecified),-0.784 (inactive),0.727,-0.261,-0.607,–,–,–,–
O=C(Nc1ccccc1Cl)/C(Cl)=C(\Cl)S(=O)c1ccccc1 (stereo unspecified),-7.75 (active),0.218,2.93,-2.78,–,–,–,–
S=c1[nH]nc(-c2cccnc2)n1/N=C/C(Cl)=C\c1ccccc1,-0.315 (inactive),-1.55,0.22,0.116,–,–,–,–
Cc1cc(-c2n[nH]c(=S)n2/N=C/c2ccco2)n[nH]1,0.146 (inactive),-0.499,-0.239,-0.0329,–,–,–,–
COC(=O)c1ccc(Sc2ccc(F)cc2)c(N)c1,0.257 (inactive),0.499,-0.377,0.132,–,–,–,–
Cc1[nH]c(=O)c(C(=O)/C=C/c2ccccc2)c2c1CCCC2,-3.92 (active),0.356,0.353,-1.71,–,–,–,–
CC(OC(=O)c1ccccc1N1C(=O)C2C3CCC(C3)C2C1=O)C(=O)c1ccccc1 (stereo unspecified),0.064 (inactive),-1.14,-0.233,-0.118,–,–,–,–
COCCn1c(C)cc(C(=O)COC(=O)/C=C/c2cccc(OC)c2)c1C,-0.49 (inactive),0.119,-0.317,-0.136,–,–,–,–
CC(=O)NCC(=O)N1CCCC(C(=O)c2ccc3c4c(cccc24)CC3)C1 (stereo unspecified),0.368 (inactive),-0.117,-0.201,0.261,–,–,–,–
O=C(Nc1ccccc1)c1nnsc1S(=O)(=O)c1ccc(Cl)cc1,-5.03 (active),0.905,0.759,-1.85,–,–,–,–
COc1cc(/C=N\NC(=O)CNC(=O)c2cccc([N+](=O)[O-])c2)ccc1O,2.51 (inactive),-1.15,0.0365,1.56,–,–,–,–
CC(NC(=S)Nc1ccccc1)C1COc2ccccc2O1 (stereo unspecified),0.289 (inactive),0.134,-0.0607,0.355,–,–,–,–
COc1cc2c(cc1OC)C(C(C)C)=NC(C)(C)C2,–,–,–,–,1.53 (inactive),-0.94,-0.084,1.55
CCN(Cc1nc2ccccc2c(=O)[nH]1)Cc1cc(=O)oc2cc(C)c(C)cc12,–,–,–,–,0.712 (inactive),0.798,-0.276,-0.426
COc1cc2c(cc1O)C(SC)=NC(C)(C)C2,–,–,–,–,-4 (active),-1.21,2.4,-1.15
Nc1ncnc(Nc2cccc(Cl)c2Cl)n1,-1.6 (inactive),0.756,-0.225,-1.2,–,–,–,–
